Reference: PubChem BioAssay AID2764 (Sanford-Burnham Center for Chemical Genomics, 2010)
The other results are listed elsewhere or left out. Calls of active or inactive are those of the source.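 The calls were made as follows: active = activation above 40%, taking the highest of four retests; inactive = the rest.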

Target: Apelin receptor (Homo sapiens) (UniProt P35414)
Test: APJ activation via beta-arrestin recruitment – cell-based, single concentration, CHO-K1, luminescence, confirmation (AID 2764);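 also: plate controls were DMSO wells for no effect and apelin-13 at 10 nM for full effect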
Settings: CHO-K1 APJ PathHunter beta-arrestin, at 20 µM, hits give high values
In short: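 Assay system: CHO-K1 AGTRL-1 (APJ) PathHunter cells, ProLink-APJ, EA-beta-arrestin fusions; compound dosing: single dose, compounds 20 µM final, 1% DMSO; timing: overnight cell seeding, 90 min compound exposure at 25 °C, 60 min detection; detection: luminescence, enzyme-fragment complementation; measure: % activation, beta-arrestin recruitment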

Apelin receptor (Homo sapiens), sequence (P35414 whole entry, looked up): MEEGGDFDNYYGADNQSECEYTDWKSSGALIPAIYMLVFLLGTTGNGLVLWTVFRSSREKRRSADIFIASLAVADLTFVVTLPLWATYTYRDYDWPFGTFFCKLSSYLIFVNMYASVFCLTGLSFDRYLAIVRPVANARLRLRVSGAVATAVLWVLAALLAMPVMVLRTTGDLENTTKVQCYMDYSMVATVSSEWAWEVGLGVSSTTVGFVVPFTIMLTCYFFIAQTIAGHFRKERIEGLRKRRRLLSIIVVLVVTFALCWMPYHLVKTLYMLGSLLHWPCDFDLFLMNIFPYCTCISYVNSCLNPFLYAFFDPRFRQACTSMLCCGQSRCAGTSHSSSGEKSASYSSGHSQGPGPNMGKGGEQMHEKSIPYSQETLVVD

SMILES | activation
CCOc1cc2[nH]c(=S)n(CCCN3CCCC3=O)c(=O)c2cc1OCC | 20.1% (inactive)
CC(=O)N1CCCc2cc(S(=O)(=O)N3CCCC(C(=O)N4CCN(c5cccc(Cl)c5)CC4)C3)ccc21 (configuration not stated) | 27.4% (inactive)
Cc1ccccc1-n1nnc2c(=O)oc3ccccc3c21 | 7.92% (inactive)
Nc1nc(-c2sc3nc4c(cc3c2N)CCCC4)nc(N2CCOCC2)n1 | 15% (inactive)
Cc1ccc2nc(-c3ccc(NC(=O)c4cccnc4)cc3)oc2c1 | 18.4% (inactive)
O=C(CSc1nc(Nc2ccccc2)nc(N2CCOCC2)n1)Nc1cc(Cl)ccc1O | 15.9% (inactive)
CC1=C/C(=N\OS(=O)(=O)c2ccccc2)C=CC1=O | 30.6% (inactive)
CCCc1ccc(OCc2ccc(C(=O)N/N=C/c3cccc([N+](=O)[O-])c3)o2)c(OC)c1 | 19.3% (inactive)
CCC(C)(C)C1CCC(=NNC(=O)c2ccc(Br)o2)CC1 (configuration not stated) | 12.3% (inactive)
COc1cc(NC(=O)C2=C(C)OCCS2)c(Cl)cc1C(=O)NCCN1CCN(C)CC1 | 11.7% (inactive)
COc1ccc(C(=O)O/N=C(\N)Cc2ccc(Cl)cc2Cl)cc1OC | 24.9% (inactive)
CCCCCCc1cc2cc(-c3nnc(-c4ccccc4)o3)c(=O)oc2cc1O | -0.485% (inactive)
